Data taken from ChEMBL document CHEMBL5042517, “Discovery, X-ray Crystallography, and Anti-inflammatory Activity of Bromodomain-containing Protein 4 (BRD4) BD1 Inhibitors Targeting a Distinct New Binding Site” (J Med Chem, 2022).
The source made the active and inactive calls. No cut-off for these calls is given here.

Experiments:
Mus musculus [1] = experiment: Antiinflammatory activity in C57BL/6 mouse model of poly(I:C)-induced acute airway inflammation assessed as inhibition of neutrophilic inflammation around small sized airways at 10 mg/kg, po administered 1 day prior to poly(I:C) stimulation by H and E staining based analysis; assay type: functional; set-up: scale not given: the % may be the effect or the level left
[2] = molecular target: T1, Bromodomain testis-specific protein (Homo sapiens, UniProt Q58F21); experiment: Binding affinity BRDT BD1 (unknown origin) incubated for 1 hr by TR-FRET assay
Mus musculus [3] = experiment: Antiinflammatory activity in C57BL/6 mouse model of poly(I:C)-induced acute airway inflammation assessed as decrease in CIG5 gene expression in lung tissue at 10 mg/kg, po administered 1 day prior to poly(I:C) stimulation; assay type: functional, organism-based
[4] = Cmax in rat at 20 mg/kg, po; assay type: ADME, organism-based; set-up: route oral, dose 20 mg/kg; conditions: in vivo
[5] = molecular target: T2, Bromodomain-containing protein 4 (Homo sapiens, UniProt O60885)
Mus musculus [6] = experiment: Antiinflammatory activity in C57BL/6 mouse model of poly(I:C)-induced acute airway inflammation assessed as decrease in total cells level in BALF at 10 mg/kg, po administered 1 day prior to poly(I:C) stimulation; assay type: functional, organism-based
[7] = molecular target: T2, Bromodomain-containing protein 4; remark: listed apart in the source
Mus musculus [8] = experiment: Antiinflammatory activity in C57BL/6 mouse model of poly(I:C)-induced acute airway inflammation assessed as decrease in KC level in BALF at 10 mg/kg, po administered 1 day prior to poly(I:C) stimulation; assay type: functional, organism-based
[9] = molecular target: T2, Bromodomain-containing protein 4; remark: listed apart in the source
[10] = Antiinflammatory activity in human SAEC assessed as inhibition of Poly(I:C) induced CIG5 expression pretreated for 24 hrs followed by Poly(I:C) addition for 4 hrs by qRT-PCR analysis; assay type: functional, cell-based
Method in brief: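 Poly(I:C) 10 μg/mL then added for 4 h. CIG5 or IL-6 mRNA measured by qRT-PCR (ΔΔCt, PPIA normalized). IC50 from a four-parameter fit, mean ± SD of three independent runs.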

[11] = molecular target: T2, Bromodomain-containing protein 4; remark: listed apart in the source
[12] = molecular target: T1, Bromodomain testis-specific protein; experiment: Binding affinity BRDT BD2 (unknown origin) incubated for 1 hr by TR-FRET assay
[13] = molecular target: T2, Bromodomain-containing protein 4; remark: listed apart in the source
[14] = AUC (0 to t) in rat at 10 mg/kg, iv; assay type: ADME, organism-based; set-up: dose 10 mg/kg; conditions: in vivo
Mus musculus [15] = experiment: Antiinflammatory activity in C57BL/6 mouse model of poly(I:C)-induced acute airway inflammation assessed as decrease in H3K122Ac accumulation in lung tissue at 10 mg/kg, po administered 1 day prior to poly(I:C) stimulation by immunofluorescence analysis; assay type: functional, organism-based
Method in brief: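 Same mouse model: 10 mg/kg po one day before, plus a second dose with intranasal poly(I:C) (300 μg). Lungs collected one day later. H3K122Ac detected by immunofluorescence on paraffin lung sections and quantified as fold change in total fluorescence intensity.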

[16] = Clearance in rat at 10 mg/kg, iv; assay type: ADME, organism-based; conditions: in vivo
[17] = system: Bromodomain-containing protein 4 (Homo sapiens), O60885 [E151A]
Mus musculus [18] = experiment: Antiinflammatory activity in C57BL/6 mouse model of poly(I:C)-induced acute airway inflammation assessed as decrease in KC gene expression in lung tissue at 10 mg/kg, po administered 1 day prior to poly(I:C) stimulation; assay type: functional, organism-based
Mus musculus [19] = experiment: Antiinflammatory activity in C57BL/6 mouse model of poly(I:C)-induced acute airway inflammation assessed as decrease in MCP-1 level in BALF at 10 mg/kg, po administered 1 day prior to poly(I:C) stimulation; assay type: functional, organism-based
Mus musculus [20] = experiment: Antiinflammatory activity in C57BL/6 mouse model of poly(I:C)-induced acute airway inflammation assessed as inhibition of neutrophilic inflammation around medium sized airways at 10 mg/kg, po administered 1 day prior to poly(I:C) stimulation by H and E staining based analysis; assay type: functional; set-up: scale not given: the % may be the effect or the level left
[21] = molecular target: T2, Bromodomain-containing protein 4; experiment: Binding affinity to wild type human BRD4 BD2 (349 to 461 residues) expressed in bacterial competent cells assessed as increase in thermal stability by thermal shift assay
[22] = molecular target: T3, Bromodomain-containing protein 3 (Homo sapiens, UniProt Q15059); experiment: Binding affinity BRD3 BD1 (unknown origin) incubated for 1 hr by TR-FRET assay
T3 sequence (Q15059 whole entry): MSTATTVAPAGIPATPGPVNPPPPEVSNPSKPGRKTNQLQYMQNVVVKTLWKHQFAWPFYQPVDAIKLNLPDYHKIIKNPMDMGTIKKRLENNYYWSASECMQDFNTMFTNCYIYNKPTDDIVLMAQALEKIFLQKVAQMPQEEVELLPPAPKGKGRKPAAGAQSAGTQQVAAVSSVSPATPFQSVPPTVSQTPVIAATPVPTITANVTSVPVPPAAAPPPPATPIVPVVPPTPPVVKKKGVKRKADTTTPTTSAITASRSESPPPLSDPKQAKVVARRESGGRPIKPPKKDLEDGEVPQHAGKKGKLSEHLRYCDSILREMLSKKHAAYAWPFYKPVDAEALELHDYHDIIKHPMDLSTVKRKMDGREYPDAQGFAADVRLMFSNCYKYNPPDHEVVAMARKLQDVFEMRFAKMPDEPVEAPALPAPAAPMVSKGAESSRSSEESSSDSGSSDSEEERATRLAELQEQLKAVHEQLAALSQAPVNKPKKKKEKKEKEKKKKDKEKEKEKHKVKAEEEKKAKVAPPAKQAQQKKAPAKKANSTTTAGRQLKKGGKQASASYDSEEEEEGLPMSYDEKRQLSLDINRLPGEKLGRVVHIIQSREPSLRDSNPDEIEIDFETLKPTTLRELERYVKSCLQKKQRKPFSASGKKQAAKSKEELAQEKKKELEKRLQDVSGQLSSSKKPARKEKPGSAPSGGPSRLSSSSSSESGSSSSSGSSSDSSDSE

Mus musculus [23] = experiment: Antiinflammatory activity in C57BL/6 mouse model of poly(I:C)-induced acute airway inflammation assessed as decrease in ISG54 gene expression in lung tissue at 10 mg/kg, po administered 1 day prior to poly(I:C) stimulation; assay type: functional, organism-based
Mus musculus [24] = experiment: Antiinflammatory activity in C57BL/6 mouse model of poly(I:C)-induced acute airway inflammation assessed as decrease in RANTES level in BALF at 10 mg/kg, po administered 1 day prior to poly(I:C) stimulation; assay type: functional, organism-based
SAEC = experiment: Antiinflammatory activity in human SAEC assessed as decrease in H3K122Ac accumulation by immunofluorescence analysis; assay type: functional, cell-based
Method in brief: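 Immortalized human small airway epithelial cells stimulated with poly(I:C) at 10 μg/mL. H3K122Ac detected by immunofluorescence and quantified as fold change in total fluorescence intensity.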

[25] = Half life in rat at 10 mg/kg, iv; assay type: ADME, organism-based; conditions: in vivo
[26] = molecular target: T3, Bromodomain-containing protein 3; experiment: Binding affinity BRD3 BD2 (unknown origin) incubated for 1 hr by TR-FRET assay
[27] = molecular target: T2, Bromodomain-containing protein 4; remark: listed apart in the source
Mus musculus [28] = experiment: Antiinflammatory activity in C57BL/6 mouse model of poly(I:C)-induced acute airway inflammation assessed as decrease in IL-6 gene expression in lung tissue at 10 mg/kg, po administered 1 day prior to poly(I:C) stimulation; assay type: functional, organism-based
[29] = molecular target: Bromodomain-containing protein 2 (Homo sapiens, UniProt P25440); experiment: Binding affinity BRD2 BD2 (unknown origin) incubated for 1 hr by TR-FRET assay
Chain of Bromodomain-containing protein 2 (P25440 whole entry): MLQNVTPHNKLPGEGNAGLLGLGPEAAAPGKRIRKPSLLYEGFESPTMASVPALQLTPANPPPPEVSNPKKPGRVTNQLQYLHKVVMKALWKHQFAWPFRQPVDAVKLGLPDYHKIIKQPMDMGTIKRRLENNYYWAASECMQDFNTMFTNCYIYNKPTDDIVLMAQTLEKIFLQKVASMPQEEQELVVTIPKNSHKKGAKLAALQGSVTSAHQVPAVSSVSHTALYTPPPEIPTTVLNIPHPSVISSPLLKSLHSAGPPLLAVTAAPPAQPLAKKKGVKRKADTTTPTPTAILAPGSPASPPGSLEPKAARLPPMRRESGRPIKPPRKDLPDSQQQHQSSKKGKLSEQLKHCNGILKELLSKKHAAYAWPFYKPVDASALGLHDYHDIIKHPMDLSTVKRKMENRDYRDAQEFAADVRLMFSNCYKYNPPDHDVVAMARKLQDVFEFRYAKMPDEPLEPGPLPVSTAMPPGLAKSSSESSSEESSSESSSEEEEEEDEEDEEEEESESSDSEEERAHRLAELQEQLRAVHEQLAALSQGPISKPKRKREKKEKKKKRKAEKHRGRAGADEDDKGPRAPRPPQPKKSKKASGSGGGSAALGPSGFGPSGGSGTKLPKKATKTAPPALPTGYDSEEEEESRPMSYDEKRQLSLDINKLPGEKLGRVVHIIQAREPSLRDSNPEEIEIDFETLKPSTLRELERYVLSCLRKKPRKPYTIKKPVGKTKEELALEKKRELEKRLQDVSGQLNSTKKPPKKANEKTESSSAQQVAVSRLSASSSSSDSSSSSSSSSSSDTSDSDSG
Method in brief: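 Commercial TR-FRET kit with recombinant BRD2 bromodomain. Inhibitor at 0.01 nM–100 μM, 1 h at room temperature. Excitation 340 nm; 670/620 nm emission ratio read with 100 μs delay. IC50 from a four-parameter fit, mean of three runs.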

[30] = system: Bromodomain-containing protein 4 (Homo sapiens), O60885 [E151A]; remark: listed apart in the source
[31] = system: Bromodomain-containing protein 4 (Homo sapiens), O60885 [E151A]; remark: listed apart in the source
[32] = molecular target: T2, Bromodomain-containing protein 4; remark: listed apart in the source
[33] = molecular target: T2, Bromodomain-containing protein 4; remark: listed apart in the source

IC50 [2]: 2420 nM
Cmax [4]: 86.9 ng/mL
ΔTm [5]: 15.7 °C
ΔTm [7]: 0.9 °C
ΔTm [9]: 0.8 °C
IC50 [10]: 200 nM
ΔTm [11]: 0.6 °C
IC50 [12]: 1900 nM
ΔTm [13]: 15.5 °C
AUC(0-t) [14]: 2170 ng·h/mL
clearance [16]: 75 mL/min/kg
ΔTm [17]: 0.9 °C
Activity [21]: inactive
IC50 [22]: 2180 nM
half-life [25]: 2.5 h
IC50 [26]: 2000 nM
ΔTm [27]: 0.6 °C
IC50 [29]: 1310 nM
ΔTm [30]: 0.1 °C
ΔTm [31]: 0.4 °C
ΔTm [32]: 0.7 °C
ΔTm [33]: 13.3 °C
SMILES: O=C(Nc1ccc(C(F)(F)F)cc1)Nc1ccc(S(=O)(=O)N2CCC[C@H]2CN2CCOCC2)cc1
Activity (Mus musculus [1]): 100%
Activity (Mus musculus [3]): inactive
Activity (Mus musculus [6]): Active
Activity (Mus musculus [8]): inactive
Activity (Mus musculus [15]): Active
Activity (Mus musculus [18]): inactive
Activity (Mus musculus [19]): inactive
Activity (Mus musculus [20]): 100%
Activity (Mus musculus [23]): Active
Activity (Mus musculus [24]): inactive
Activity (SAEC): Active
Activity (Mus musculus [28]): inactive
